Assay results reported in ChEMBL document CHEMBL4765486, “Novel Nonsecosteroidal Vitamin D Receptor Modulator Combined with Gemcitabine Enhances Pancreatic Cancer Therapy through Remodeling of the Tumor Microenvironment” (J Med Chem, 2021).
Activity calls are given as the source filed them. Unless noted, the rule behind the calls is not given here.

Key:
LTC-14 [1] = assay: Inhibition of rat LTC-14 cells activation assessed as inhibition of Fgf mRNA expression at 0.5 uM treated under conditioned media of DSL-6A/C1 cells for 24 hrs by q-PCR analysis; type: functional, cell-based
Summary of the method: (§1)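 LTC-14 PSCs were exposed for 24 h to conditioned medium from rat DSL-6A/C1 cancer cells containing compound at 0.5 μM. Pdgfa, Pdgfb, Fgf2, Hgf and Periodin mRNA were quantified by RT-qPCR. Three repeats, mean ± SD versus CM alone.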

LTC-14 [2] = assay: Inhibition of rat LTC-14 cells activation assessed as reduction in ECM deposition resulting in doxorubicin accumulation in PSC spheres pretreated with compounds followed by doxorubicin addition by laser confocal microscopy analysis; type: functional, cell-based
Summary of the method: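 LTC-14 cells were grown in 3D culture to form PSC spheres and treated with compounds. Fluorescent doxorubicin was then added, and its penetration into the spheres was imaged by laser confocal microscopy. Three repeats, versus untreated control.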

[3] = Cytotoxicity against rat DSL-6A/C1 cells assessed as reduction in cell proliferation at 0.5 uM incubated for 24 hrs by MTT assay; type: cell-based; conditions: dsl-6a/c1, 24 h
LTC-14 [4] = assay: Inhibition of rat LTC-14 cells activation assessed decrease in TGF-beta1 induced collagen 1 protein expression at 0.5 uM incubated for 24 hrs by Western blot analysis; type: functional, cell-based
Summary of the method: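 LTC-14 cells were treated for 24 h with compound (0.5 μM) plus TGF-β1 (0.5 ng/mL in the text, 5 ng/mL in the methods). Lysates were run on 10% SDS-PAGE, transferred to PVDF and probed with rabbit anti-collagen I, with β-actin as reference. Bands were quantified by densitometry versus TGF-β1 alone.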

LTC-14 [5] = assay: Inhibition of rat LTC-14 cells activation assessed as inhibition of PDGFA mRNA expression at 0.5 uM treated under conditioned media of DSL-6A/C1 cells for 24 hrs by q-PCR analysis; type: functional, cell-based; summary of the method: as §1
DSL-6A/C1 [6] = assay: Antiproliferative activity against rat DSL-6A/C1 cells assessed as reduction in cell viability at 0.5 uM treated with conditioned media of LTC-14 cells for 24 hrs by MTT assay; type: functional, cell-based
Summary of the method: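 Rat pancreatic cancer DSL-6A/C1 cells were cultured in supernatant from LTC-14 PSCs (PSC-CM) with compound added at 0.5 μM for 24 h. Viability was then read by MTT: 4 h incubation with MTT (5 mg/mL stock), absorbance at 570 nm. Run in triplicate, compared with PSC-CM alone.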

Vitamin D3 receptor = biological target: T1, Vitamin D3 receptor (Homo sapiens, UniProt P11473); assay: Binding affinity to VDR (unknown origin) by fluorescence polarization assay
T1 sequence (P11473 whole entry): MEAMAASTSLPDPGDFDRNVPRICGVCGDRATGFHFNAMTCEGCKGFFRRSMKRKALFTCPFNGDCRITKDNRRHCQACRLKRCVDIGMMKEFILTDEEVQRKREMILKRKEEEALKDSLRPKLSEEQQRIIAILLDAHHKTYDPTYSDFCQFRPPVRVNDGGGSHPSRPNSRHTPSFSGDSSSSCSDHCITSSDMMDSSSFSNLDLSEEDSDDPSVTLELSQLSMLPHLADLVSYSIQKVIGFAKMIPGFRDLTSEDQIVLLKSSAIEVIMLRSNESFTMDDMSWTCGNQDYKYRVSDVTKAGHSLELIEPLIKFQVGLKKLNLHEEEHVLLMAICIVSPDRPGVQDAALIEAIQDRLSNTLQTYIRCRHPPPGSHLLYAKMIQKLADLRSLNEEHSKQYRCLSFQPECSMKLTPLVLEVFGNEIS
Summary of the method: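 Competitive VDR binding was measured by PolarScreen fluorescence polarization, in triplicate.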

LTC-14 [7] = assay: Inhibition of rat LTC-14 cells activation assessed as inhibition of PDGFB mRNA expression at 0.5 uM treated under conditioned media of DSL-6A/C1 cells for 24 hrs by q-PCR analysis; type: functional, cell-based; summary of the method: as §1
DSL-6A/C1 [8] = assay: Antiproliferative activity against rat DSL-6A/C1 cells assessed as reduction in cell viability at 0.5 uM incubated for 24 hrs compound treated LTC-14-CM cells by MTT assay; type: functional, cell-based
Summary of the method: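 LTC-14 PSCs were pretreated with compound for 24 h. Their collected supernatant was used to culture DSL-6A/C1 cells, and proliferation was read by MTT: 4 h incubation with MTT (5 mg/mL stock), absorbance at 570 nm. Run in triplicate, compared with untreated PSC-CM.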

[9] = Cytotoxicity against rat LTC-14 cells assessed as reduction in cell proliferation incubated for 24 hrs by MTT assay; type: cell-based; conditions: LTC-14, 24 h
LTC-14 [10] = assay: Inhibition of rat LTC-14 cells interaction with DSL-6A/C1 cells in conditioned media assessed as inhibition of PDGF-A protein expression at 0.5 uM measured after 24 hrs by Western blot analysis; type: functional, cell-based
Summary of the method: (§2)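 LTC-14 cells were treated for 24 h with DSL-6A/C1 conditioned medium plus compound (0.5 μM). Proteins were separated on 10% SDS-PAGE, transferred to PVDF and probed with rabbit anti-PDGF-A or anti-POSTN, with β-actin as loading reference.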

DSL-6A/C1 [11] = assay: (§3) Potentiation of gemcitabine-induced antitumor activity against luciferase-tagged rat DSL-6A/C1 cells and GFP-tagged LTC-14 cells co-inoculated in orthotropic xenograft BALB/c nude mouse model of pancreatic cancer assessed as reduction in tumor volume at 500 ug/kg, ip administered once every 3 days for 12 days coadministered with gemcitabine at 100 mg/kg and measured after 3 days post last dose by IVIS optical imaging analysis; type: functional, organism-based; conditions: dose 500.0 µg/kg, time 12.0 day
Summary of the method: (§4)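 DSL-6A/C1-luci and LTC-14-GFP cells were co-inoculated orthotopically into the pancreas of nude mice, n=5 per group. Treatment began 7 days after grafting (methods) or 14 days (text). Gemcitabine 100 mg/kg ip every 3 days, alone or with compound 500 μg/kg or calcipotriol 60 μg/kg in ethanol/polyoxyethylene castor oil/saline (1:1:18), for 12 days. Tumour growth was followed by bioluminescence imaging.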

LTC-14 [12] = assay: Inhibition of rat LTC-14 cells activation assessed decrease in TGF-beta1 induced Acta2 mRNA expression at 0.5 uM incubated for 24 hrs by q-PCR analysis; type: functional, cell-based
Summary of the method: (§5)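 Immortalized rat PSC line LTC-14, about 1×10^5 cells per well, was grown 24 h at 37 °C in 5% CO2. Cells then received compound (0.5 μM) plus TGF-β1 for 24 h; TGF-β1 is stated as 0.5 ng/mL in the text and 5 ng/mL in the methods. Col1a1 and Acta2 mRNA were measured by RT-qPCR. Mean ± SD versus TGF-β1 alone.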

LTC-14 [13] = assay: Inhibition of rat LTC-14 cells activation assessed as inhibition of Hgf mRNA expression at 0.5 uM treated under conditioned media of DSL-6A/C1 cells for 24 hrs by q-PCR analysis; type: functional, cell-based; summary of the method: as §1
[14] = biological target: T2, Vitamin D3 receptor (Homo sapiens) (UniProt P11473); assay: Binding affinity to VDR (unknown origin) at 1 uM by fluorescence polarization assay relative to calcipotriol; conditions: filed as agonist
T2 sequence (whole entry): T1 sequence (P11473 whole entry)
Summary of the method: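 PolarScreen VDR competitor fluorescence polarization assay with compounds at 1 μM in triplicate. Read-out used 535 nm excitation and 590 nm emission filters.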

LTC-14 [15] = assay: Inhibition of rat LTC-14 cells activation assessed as inhibition of Periodin-mRNA expression at 0.5 uM treated under conditioned media of DSL-6A/C1 cells for 24 hrs by q-PCR analysis; type: functional, cell-based; summary of the method: as §1
[16] = biological target: T2, Vitamin D3 receptor (Homo sapiens); assay: Agonist activity at VDR (unknown origin) expressed in HEK293 cells co-transfected with pGL4.27-SPP3-Luc and CMV-hRXRalpha and pCMX-Renilla plasmids after 24 hrs by dual luciferase reporter gene assay; type: cell-based; conditions: filed as agonist, dose 0.0001-1 µM
Summary of the method: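 HEK293 cells in 48-well plates were transfected per well with 40 ng TK-Spp×3-LUC reporter, 20 ng pCMX-Renilla, 30 ng pENTER-CMV-hRXRα and 100 ng pCMX-VDR using Lipofectamine 2000. Compounds were added 8 h post-transfection, and dual-luciferase activity was read 24 h later. Firefly signal was normalised to Renilla. The experiment was run three times.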

LTC-14 [17] = assay: Inhibition of rat LTC-14 cells interaction with DSL-6A/C1 cells in conditioned media assessed as inhibition of POSTN protein expression at 0.5 uM measured after 24 hrs by Western blot analysis; type: functional, cell-based; summary of the method: as §2
Mus musculus [18] = assay: (§6) Inhibition of GFP-tagged rat LTC-14 cells activation in BALB/c nude mouse xenografted along with luciferase-tagged DSL-6A/C1-Luc cells assessed as reduction in alpha-smooth muscle actin expression in tumor at 500 ug/kg, ip administered once every 3 days for 12 days coadministered with gemcitabine at 100 mg/kg by DAPI staining based laser confocal scanning microscopy; type: functional, organism-based; conditions: dose 500.0 µg/kg, time 12.0 day
Summary of the method: (§7)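 Tumours were taken from orthotopic co-inoculated nude mice given gemcitabine 100 mg/kg plus compound (500 μg/kg) or calcipotriol (60 μg/kg) ip for 12 days. Sections were fixed in 4% PFA, permeabilised with 0.5% Triton X-100 and blocked in 5% BSA. They were incubated with anti-α-SMA overnight at 4 °C, then an Alexa Fluor 594 secondary for 1 h at 37 °C, DAPI-counterstained and imaged by confocal microscopy.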

LTC-14 [19] = assay: Inhibition of rat LTC-14 cell activation assessed decrease in TGF-beta1 induced Colla1 mRNA expression at 0.5 uM incubated for 24 hrs by q-PCR analysis; type: functional; summary of the method: as §5
DSL-6A/C1 [20] = conditions: Rattus norvegicus, dose 100.0 mg/kg, time 12.0 day
DSL-6A/C1 [21] = assay: as §3, with “against” for “against luciferase-tagged”, “DSL-6A/C1-Luc” for “DSL-6A/C1”, “LTC-14-GFP” for “GFP-tagged LTC-14”, “60” for “500”; type: functional, organism-based; conditions: dose 60.0 µg/kg, time 12.0 day; summary of the method: as §4
Mus musculus [22] = assay: as §6, with “60” for “500”, “mg/kg and measured after 3 days post last dose and” for “mg/kg”; type: functional, organism-based; conditions: dose 60.0 µg/kg, time 12.0 day; summary of the method: as §7

Question: Which inhibition (LTC-14 [1]) does the source give for CCn1cc(C(CC)(CC)c2ccc(OCC(C)O)c(C)c2)cc1C(=O)NCC(O)CO (centres undefined) here?
Answer: Active

Question: And the inhibition (LTC-14 [2])?
Answer: Active

Question: What about the Activity [3] of the same compound?
Answer: Non-Toxic

Question: What about the inhibition (LTC-14 [4]) of the same compound?
Answer: Active

Question: What about the inhibition (LTC-14 [5]) of the same compound?
Answer: Active

Question: What about the Activity (DSL-6A/C1 [6]) of the same compound?
Answer: inactive

Question: What about the IC50 (Vitamin D3 receptor) of the same compound?
Answer: 0.0816 µM

Question: What about the inhibition (LTC-14 [7]) of the same compound?
Answer: Active

Question: And the Activity (DSL-6A/C1 [8])?
Answer: Active

Question: And the IC50 [9]?
Answer: > 10 µM

Question: What about the inhibition (LTC-14 [10]) of the same compound?
Answer: Active

Question: What about the TGI (DSL-6A/C1 [11]) of the same compound?
Answer: Active

Question: What about the inhibition (LTC-14 [12]) of the same compound?
Answer: Active

Question: What about the inhibition (LTC-14 [13]) of the same compound?
Answer: Active

Question: And the RBA [14]?
Answer: 86%

Question: What about the inhibition (LTC-14 [15]) of the same compound?
Answer: Active

Question: What about the Activity [16] of the same compound?
Answer: Dose-dependent effect

Question: What about the inhibition (LTC-14 [17]) of the same compound?
Answer: Active

Question: And the inhibition (Mus musculus [18])?
Answer: Active

Question: And the inhibition (LTC-14 [19])?
Answer: Active

Question: Which TGI (DSL-6A/C1 [20]) does the source give for Nc1ccn([C@@H]2O[C@H](CO)[C@@H](O)C2(F)F)c(=O)n1 here?
Answer: inactive

Question: Which results are given for C=C1/C(=C/C=C2\CCC[C@]3(C)[C@@H]([C@H](C)/C=C/[C@@H](O)C4CC4)CC[C@@H]23)C[C@@H](O)C[C@@H]1O?
Answer: Activity (DSL-6A/C1 [21]): Active; Activity [3]: Non-Toxic; inhibition (LTC-14 [4]): Active; IC50 [9]: > 10 µM; inhibition (Mus musculus [22]): Active; inhibition (LTC-14 [12]): Active; Activity [16]: Dose-dependent effect; inhibition (LTC-14 [19]): Active
